In article PMC2802674 (Carcinogenesis, 2009):

What was measured:
[1] = system: human lymphoblastoid TK6 cells; details: cited from earlier work; for viability: TK6 cells exposed to millimolar concentrations; for cell death: TK6 cells
hepatic DNA = details: rats given 0.5 mmol/kg, 24 h, HPLC/MS/MS; cited from earlier work
[2] = system: HPRT gene of human lymphoblastoid TK6 cells; details: cited from earlier work
Nrf2 = details: in vivo in mice; cited from earlier work
[3] = system: 12-O-tetradecanoyl phorbol 13-acetate responsive element and nuclear factor-kappaB-binding activity; details: in an ROS-dependent fashion; cited from earlier work
ct-DNA = experiment: Effect of Phase II conjugation activity on DNA adduct formation in vitro; format: biochemical; details: human liver S9, 1 μM [14C]amine, 6 h at 37°C, NAT cofactors
bladder cancer [4] = details: population-based study, Los Angeles county; cited from earlier work
Calf thymus DNA = experiment: Formation of DNA adducts by [14C]alkylanilines in vitro with human hepatic S9; format: biochemical; details: human S9, 25–1000 nM alkylaniline (Figure 3)
How it was run: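 Calf thymus DNA (1 mg/ml) was incubated with human hepatic S9 (2 mg/ml) in 50 mM Tris pH 7.4 with NADPH regeneration (1.3 mM NADP+, 3.3 mM glucose-6-phosphate, 3.3 mM MgCl2, 0.1 U G6P dehydrogenase) and [14C]alkylaniline at 25, 100 or 1000 nM. Purified DNA-bound radiolabel was measured by accelerator mass spectrometry, as adducts per 10^8 nucleotides (±SD; N = 4).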

tissue DNA = details: C57/BL6 mice, dose ∼1 μmol/kg, accelerator mass spectrometry; cited from earlier work
[5] = system: S9 from human, rat, dog and mouse liver; details: cited from earlier work
humans = details: ref International Agency for Cancer; cited from earlier work
rats = details: oral administration, hydrochloride salt, ref International Agency for Cancer; cited from earlier work
bladder cancer [6] = details: occupationally exposed workers; cited from earlier work
[7] = rats, urine; cited from earlier work
mice = details: oral administration, hydrochloride salt, ref International Agency for Cancer; cited from earlier work
bone marrow of male mice = details: oral doses of up to 375 mg/kg/day; cited from earlier work
[8] = system: AA8 CHO cells (NER proficient) and UV5 cells (NER deficient); format: cell-based, Chinese hamster; details: for cytotoxicity: AA8 and UV5 cells, absence of human liver S9, 100 μM–1 mM; for influence of NER status on cytotoxicity: UV5 (NER deficient) versus AA8 (NER proficient), absence of human liver S9
How it was run: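 AA8 (NER-proficient) and UV5 (NER-deficient; induced XPD/ERCC2 defect) CHO lines, neither expressing significant phase I or II enzymes, exposed to parent alkylanilines at 50 μM–1 mM without human liver S9. Viability was scored by trypan blue exclusion 24 h after treatment.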

Escherichia coli = details: cited from earlier work
[9] = system: mouse L5178Y lymphoma cells; details: with and without exogenous metabolic activation; cited from earlier work
[10] = system: AA8 CHO cells (NER proficient) and UV5 cells (NER deficient); experiment: aprt mutant fraction in AA8 and UV5 CHO cells, 8-azaadenine selection; format: cell-based, Chinese hamster; details: absence of human liver S9, 100 μM–1 mM
How it was run: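 AA8 (NER-proficient) and UV5 (NER-deficient, XPD/ERCC2 defect) CHO cells, neither expressing significant phase I or phase II enzymes, were exposed without human liver S9. Doses were parent alkylanilines at 50 μM–1 mM, or N-hydroxy and aminophenol metabolites at 5–500 μM. Mutant fraction at the heterozygous aprt locus was determined by 8-azaadenine selection.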

[11] = system: recombinant human P450s (1A1, 1A2, 1B1, 2A6 and 2E1); details: five recombinant human P450s tested; unpublished results; cited from earlier work
E.coli K12 = details: host-mediated assay after feeding to mice; cited from earlier work
human liver microsomes = details: unpublished results; cited from earlier work
[12] = system: Chinese hamster ovary (CHO) cells; details: with and without exogenous metabolic activation; cited from earlier work
male and female rats = details: dose-dependent; cited from earlier work
Salmonella typhimurium = details: multiple bacterial strains, presence or absence of exogenous activating systems; cited from earlier work
[13] = system: CHO cells that are NER deficient (or proficient) and express mouse P4501A2 plus human aryl sulfotransferase or NAT genes; format: cell-based, Chinese hamster; details: two cell lines both deficient in NER, one expressing CYP1A2 and NAT2, 100 μM –1 mM
How it was run: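 These are engineered CHO lines, heterozygous at aprt. UV5 (NER-deficient, XPD/ERCC2 defect) transfected with mouse CYP1A2, then human NAT2 or aryl sulfotransferase; NER-proficient counterparts were included. Parent alkylanilines were dosed at 50 μM–1 mM, and N-hydroxy or aminophenol metabolites at 5–500 μM. Mutant fraction was determined by 8-azaadenine selection.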

rat hepatocytes = details: cited from earlier work
[14] = system: CHO cells that are NER deficient (or proficient) and express mouse P4501A2 plus human aryl sulfotransferase or NAT genes; format: cell-based, Chinese hamster; details: for contribution of aryl sulfotransferase relative to NAT2: NER-deficient cells expressing CYP1A2 and either phase II enzyme; for potency in inducing both responses (cytotoxicity and mutagenicity), influence of NER status: cell lines expressing CYP1A2 and NAT2; for cytotoxicity: two cell lines both deficient in NER, one expressing CYP1A2 and NAT2, 100 μM –1 mM
How it was run: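 CHO lines derived from AA8 via UV5 (NER-deficient through an induced XPD/ERCC2 defect). UV5P3 carries mouse CYP1A2 cDNA and was further transfected with human aryl sulfotransferase (HAST1) or NAT2; NER-proficient counterparts were also used. Exposure to parent alkylanilines at 50 μM–1 mM, or to N-hydroxy or aminophenol metabolites at 5–500 μM. Viability was scored by trypan blue exclusion 24 h after treatment.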

Drosophila melanogaster = details: feeding or injecting; cited from earlier work
rat liver microsomes = details: unpublished results; cited from earlier work

CCc1cccc(NO)c1 [N-hydoxy-3-EA]
viability [1]: did not cause reduced viability

Nc1ccc(-c2ccccc2)cc1 [4-aminobiphenyl, reference compound]
hepatic DNA adducts (hepatic DNA): ~500 adducts per 10^8 normal bases

Cc1cc(C)cc(NO)c1 [N-hydroxy-3,5-DMA]
HPRT mutagenicity [2]: mutagenic

CC(=O)Nc1ccc(O)cc1 [acetaminophen]
Nrf2 nuclear translocation (Nrf2): can initiate nuclear translocation of Nrf2

N[C@@H](CCC(=O)N[C@@H](CSc1cc(O)c(SC[C@H](NC(=O)CC[C@H](N)C(=O)O)C(=O)NCC(=O)O)c(SC[C@H](NC(=O)CC[C@H](N)C(=O)O)C(=O)NCC(=O)O)c1O)C(=O)NCC(=O)O)C(=O)O [TGHQ, 2,3,5-tris-(glutathion-S-yl)hydroquinone]
effect on TRE and NF-kappaB-binding activity [3]: modulates

CCc1cccc(N)c1 [3-EA, 3-ethylaniline]
viability [1]: did not cause reduced viability
decrease of DNA adduct level by promotion of NAT activity (ct-DNA): 28%
association with bladder cancer risk (bladder cancer [4]): independently associated with risk for development of bladder cancer
DNA binding of 3-EA compared with the other two alkylanilines (Calf thymus DNA): nearly identical to ∼6-fold less
labeling of tissue DNA (tissue DNA): detectable labeling of DNA
N-hydroxylation rate compared with 3,5-DMA or 2,6-DMA [5]: several times greater

Cc1ccc(N)c(C)c1 [2,4-dimethylaniline]
hepatic DNA adducts (hepatic DNA): < 3.2 adducts per 10^8 normal bases

Cc1ccccc1N [o-toluidine]
carcinogenicity category (humans): Group 1
tumour induction (rats): increased the incidence of tumours in multiple organs
human carcinogenicity finding (bladder cancer [6]): is indeed a human bladder carcinogen
production of an N-hydroxylamine in vivo [7]: urinary excretion of N-hydroxy-o-toluidine
tumour induction (mice): increased incidence of haemangiomas and haemangiosarcomas and hepatocellular carcinomas or adenomas

Cc1cccc(C)c1N [2,6-DMA, 2,6-dimethylaniline]
micronuclei (bone marrow of male mice): No increase of micronuclei
cytotoxicity [8]: cytotoxic
influence of NER status on cytotoxicity [8]: enhanced by NER deficiency
activity in DNA damage and repair assay (Escherichia coli): nor was it active
carcinogenicity category (humans): Group 2B
mutation induction [9]: induced mutations
cell death [1]: induced cell death
mutagenicity [10]: not mutagenic
N-hydroxylation activity [11]: only 2A6 exhibited N-hydroxylation activity
decrease of DNA adduct level by promotion of NAT activity (ct-DNA): 78%
genotoxic effect (E.coli K12): No genotoxic effect
association with bladder cancer risk (bladder cancer [4]): independently associated with risk for development of bladder cancer
conversion to the corresponding hydroxylamine (human liver microsomes): readily apparent
labeling of tissue DNA (tissue DNA): detectable labeling of DNA
genotoxic effects induced [12]: sister chromatid exchange and chromosomal aberrations
tumour induction (male and female rats): inducing carcinomas and papillary adenomas of the nasal cavity
hepatic DNA adducts (hepatic DNA): < 3.2 adducts per 10^8 normal bases
mutagenicity (Salmonella typhimurium): neither mutagenic
mutagenicity [13]: mutagenic only in cells expressing the metabolizing enzymes
unscheduled DNA synthesis (rat hepatocytes): did not induce unscheduled DNA synthesis
contribution of aryl sulfotransferase relative to NAT2 [14]: more effective in potentiating cytotoxicity but not mutagenicity
potency in inducing both responses (cytotoxicity and mutagenicity), influence of NER status [14]: greatly enhanced in the NER-deficient cells
cytotoxicity [14]: cytotoxic
sex-linked recessive lethal effect (Drosophila melanogaster): nor was feeding or injecting it effective
conversion to the corresponding hydroxylamine (rat liver microsomes): undetectable activity

Cc1cc(C)cc(N)c1 [3,5-DMA, 3,5-dimethylaniline]
cytotoxicity [8]: cytotoxic
influence of NER status on cytotoxicity [8]: enhanced by NER deficiency
cell death [1]: induced cell death
mutagenicity [10]: not mutagenic
enhancement of DNA adduct formation by promotion of NAT activity (ct-DNA): 53%
association with bladder cancer risk (bladder cancer [4]): independently associated with risk for development of bladder cancer
labeling of tissue DNA (tissue DNA): detectable labeling of DNA
mutagenicity [13]: mutagenic only in cells expressing the metabolizing enzymes
contribution of aryl sulfotransferase relative to NAT2 [14]: more effective in potentiating cytotoxicity but not mutagenicity
potency in inducing both responses (cytotoxicity and mutagenicity), influence of NER status [14]: greatly enhanced in the NER-deficient cells
cytotoxicity [14]: cytotoxic
